Assay results collected from several papers.
Protocols differ between the studies behind these lines.
Target: Receptor-interacting serine/threonine-protein kinase 4 (RIPK4, Homo sapiens, UniProt P57078)
Residues used in one study (P57078 1-832): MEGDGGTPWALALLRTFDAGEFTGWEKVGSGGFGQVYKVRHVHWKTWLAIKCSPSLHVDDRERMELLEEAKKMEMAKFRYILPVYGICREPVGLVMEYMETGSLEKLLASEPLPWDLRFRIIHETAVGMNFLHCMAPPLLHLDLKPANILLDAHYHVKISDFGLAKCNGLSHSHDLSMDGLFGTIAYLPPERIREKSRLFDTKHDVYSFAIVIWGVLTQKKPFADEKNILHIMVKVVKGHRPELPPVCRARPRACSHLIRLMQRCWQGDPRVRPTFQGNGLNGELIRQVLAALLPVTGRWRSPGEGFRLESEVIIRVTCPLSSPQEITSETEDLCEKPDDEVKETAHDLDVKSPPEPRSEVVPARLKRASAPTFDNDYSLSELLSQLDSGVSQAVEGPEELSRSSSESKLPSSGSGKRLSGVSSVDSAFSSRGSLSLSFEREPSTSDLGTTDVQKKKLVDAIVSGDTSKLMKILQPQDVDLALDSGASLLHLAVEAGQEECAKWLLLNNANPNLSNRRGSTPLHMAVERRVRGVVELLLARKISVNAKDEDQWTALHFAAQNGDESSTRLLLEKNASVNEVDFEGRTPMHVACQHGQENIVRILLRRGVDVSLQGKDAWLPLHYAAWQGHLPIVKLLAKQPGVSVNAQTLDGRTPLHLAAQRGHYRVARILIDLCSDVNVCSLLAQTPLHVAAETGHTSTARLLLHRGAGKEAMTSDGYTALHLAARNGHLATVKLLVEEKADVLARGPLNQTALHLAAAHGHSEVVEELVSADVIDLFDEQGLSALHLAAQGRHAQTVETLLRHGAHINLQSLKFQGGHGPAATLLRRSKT

SMILES	observed	method	tested at	remaining binding
CN(c1nccc(-c2cnn3ncccc23)n1)C1CC1	binding	–	1 µM	100%
O=C(NCCCN1CCOCC1)c1ccc(Nc2ncc(Cl)c(-c3ccc(Cl)s3)n2)cc1	binding	competition with immobilised ligand	1 µM	46%
O=C(NCCCC1CCCCC1)c1ccc(CNC(=O)c2cnn(-c3ccccc3)c2C(F)(F)F)cc1	cell-free assay	competition with immobilised ligand	0.1 µM	58%
Nc1ncc2c(n1)-c1c([nH]c3ccc(C#CC4CC4)cc13)CCCC2	binding	competition with immobilised ligand	1 µM	100%
Cc1c(NC(=O)c2cc(C(N)=O)nc3cc(F)ccc23)c(C(F)(F)F)nn1Cc1ccc(C#N)cc1	cell-free assay	competition with immobilised ligand	1 µM	92%
CN(C)c1nccc(-c2cnn3ncccc23)n1	binding	–	1 µM	97%
CCN1CCN(Cc2ccc(C(=O)Nc3ccc(C)c(Oc4ccc5c(c4)CC(=O)N5)c3)cc2C(F)(F)F)CC1	binding	competition with immobilised ligand	1 µM	100%
C[C@@H](c1ccc(-n2cnc3c(N)ncnc32)cc1)N1CCc2nn(C)c(Cc3ccccc3)c2C1=O	binding	competition with immobilised ligand	0.1 µM	40%
CN1CCN(c2cnc3c(C4CCN(C(=O)c5ccc(OC(F)(F)F)cc5N)CC4)ncnc3c2)CC1	cell-free assay	competition with immobilised ligand	1 µM	100%
O=C(NCCCN1CCOCC1)c1ccc(Nc2nccc(-c3cc4ccccc4s3)n2)cc1	binding	competition with immobilised ligand	1 µM	47%
CC(=O)c1c(NS(C)(=O)=O)c2cc(-c3ccc(Cl)cc3)c(-c3ccc(Cl)cc3Cl)nc2n(C)c1=O	cell-free assay	competition with immobilised ligand	1 µM	61%
FC(F)(F)Oc1cccc(-c2cnc3ccc(-c4ccncc4)nn23)c1	binding	competition with immobilised ligand	5 µM	69%
c1cnn2ncc(-c3ccnc(N4CCC45COC5)n3)c2c1	binding	–	1 µM	52%
CN(c1ccnc(CNc2nc(Nc3ccc4c(c3)CC(=O)N4)ncc2C(F)(F)F)n1)S(C)(=O)=O	cell-free assay	competition with immobilised ligand	1 µM	6%
C[C@@H]1CCN(c2nccc(-c3cnn4ncccc34)n2)C1	binding	–	1 µM	18%
CNC(=O)[C@@H]1CC[C@@H](n2c(-c3ccc4cnccc4c3)nc3ccc(C(=O)NCc4cccc(C(N)=O)c4)cc32)C1	binding	competition with immobilised ligand	1 µM	65%
O=C(c1ccc(Nc2ncc(Cl)c(-c3ccc(Cl)s3)n2)cc1)N1CCC(N2CCCC2)CC1	binding	competition with immobilised ligand	1 µM	8%
N[C@H]1CCN(c2nccc(-c3cnn4ncccc34)n2)C1	binding	–	1 µM	100%
COc1cc(-c2cn(C3CCc4ccccc4N(CC(F)(F)F)C3=O)nn2)ccc1-n1ccc(C)n1 (stereo not drawn)	cell-free assay	competition with immobilised ligand	1 µM	52%
CN(CCCC(F)(F)F)c1nccc(-c2cnn3ncccc23)n1	binding	–	1 µM	100%
O=C(NCC1CCOCC1)c1n[nH]cc1NC(=O)c1c(F)cccc1F	binding	competition with immobilised ligand	1 µM	70%
